Assay results from PubChem BioAssay.
Active and inactive are the calls of the source.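 Rule for the calls, unless noted: active = fluorescence slope higher than the sample average by over 3 SD (cut at about -0.22 in these data, passing the limit was not always enough); inactive = the rest.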

Tests used:
[1] = inhibitors of TNFa-induced NFkB p65 translocation, primary screen, imaging, HUVEC, MLSMR starter and 10KST1 sets (AID 438;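 active = inhibition above 20% together with a positive visual image hit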;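 note: compound added about 3h40 before a 20 min TNFalpha stimulation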;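 for inhibition: signal is the nuclear over cytoplasmic p65 intensity ratio per well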); settings: HUVEC TNFa-induced p65 nuclear translocation; cell count: measured here: nuclei count (cytotoxicity indicator), at 2.08 µM; inhibition: at 2 µM, stronger effect = higher value, 0% TNFa-plus-vehicle, 100% no-TNFa wells
[2] = endothelial E-selectin expression blockers – imaging, HUVEC, immunofluorescence, MLSMR starter and 10KST1 sets, primary screen (AID 487;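 active = visually confirmed hit in the image check and inhibition above 20%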;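 for inhibition: signal is fraction of cell area covered by stained E-selectin grains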;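 for nuclei count: 100% = median nuclei count of all wells on the same plate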); settings: HUVEC TNFalpha-induced E-selectin immunofluorescence imaging, at 2 µM; inhibition: stronger effect = higher value; nuclei count: measured here: cell number, toxicity
[3] = Primary imaging screen for DUSP6 inhibitors that restore phospho-Erk in transfected HeLa cells, chemical complementation (AID 609;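 active = compounds giving at least 50% inhibition in the cell-based MKP-3 phosphatase rescue imaging test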;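 for inhibition: phospho-Erk level distribution per well compared with pooled transfected vehicle control wells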); settings: HeLa MKP-3 transfected, phospho-Erk imaging KS statistic, at 10 µM, cells stimulated with TPA for 15 min
[4] = target: Dual specificity protein phosphatase 6 (Homo sapiens) (UniProt Q16828); assay: as above; settings: HeLa MKP-3 transfected, phospho-Erk imaging KS statistic; at 10 µM; stronger effect = higher value; cells stimulated with TPA for 15 min
Sequence of Dual specificity protein phosphatase 6 (Homo sapiens) (Q16828 whole entry, looked up): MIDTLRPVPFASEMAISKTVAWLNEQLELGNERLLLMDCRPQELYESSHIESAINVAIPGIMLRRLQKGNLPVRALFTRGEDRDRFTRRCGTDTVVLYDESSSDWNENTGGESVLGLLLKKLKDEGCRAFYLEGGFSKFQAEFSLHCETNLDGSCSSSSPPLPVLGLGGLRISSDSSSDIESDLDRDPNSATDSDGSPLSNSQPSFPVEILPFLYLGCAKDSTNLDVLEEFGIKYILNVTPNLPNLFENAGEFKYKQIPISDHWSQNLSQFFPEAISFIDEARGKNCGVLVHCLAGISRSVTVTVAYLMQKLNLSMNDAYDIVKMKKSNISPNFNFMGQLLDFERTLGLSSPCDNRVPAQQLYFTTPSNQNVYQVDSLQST

[5] = target: Voltage-gated potassium channel subunit beta-2 (Rattus norvegicus) (UniProt P62483); assay: inhibitors of rat Kvbeta2 reductase activity – biochemical, NADPH fluorescence, primary screen (AID 622); settings: recombinant KvBeta, 4-cyanobenzaldehyde reduction, at 10 µM, stronger effect = higher value;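 note: slope of raw intensity against log time taken from 70 to 1610 s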
Sequence of Voltage-gated potassium channel subunit beta-2 (Rattus norvegicus) (P62483 whole entry, looked up): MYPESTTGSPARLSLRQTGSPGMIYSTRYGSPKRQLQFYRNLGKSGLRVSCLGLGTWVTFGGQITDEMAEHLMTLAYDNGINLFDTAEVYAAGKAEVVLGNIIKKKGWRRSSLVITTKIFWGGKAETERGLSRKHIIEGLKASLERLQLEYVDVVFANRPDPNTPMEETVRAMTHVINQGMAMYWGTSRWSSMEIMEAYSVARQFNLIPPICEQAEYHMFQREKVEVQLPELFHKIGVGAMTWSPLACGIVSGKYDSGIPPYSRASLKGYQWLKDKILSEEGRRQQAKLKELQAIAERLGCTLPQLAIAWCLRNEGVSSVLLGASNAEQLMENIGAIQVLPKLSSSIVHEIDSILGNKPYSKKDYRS

[6] = target: Voltage-gated potassium channel subunit beta-2 (Rattus norvegicus) (UniProt P62483); assay: enhancers of rat Kvbeta2 NADPH turnover – biochemical, NADPH fluorescence, primary screen (AID 623;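 active = NADPH fluorescence slope more negative than the mean of all samples by about 3 SD, 99.7% confidence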;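 note: fluorescence intensity change per second fitted from 20 to 320 s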); settings: Recombinant KvBeta, NADPH fluorescence decrease slope, 10 min; at 10 µM; stronger effect = lower value
[7] = target: Alpha-2C adrenergic receptor (Homo sapiens) (UniProt P18825); assay: compounds altering alpha2C-coupled GIRK flux – cell-based, HEK293 alpha2C/GIRK1/2, thallium flux, primary screen (AID 624;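 active = fluorescence slope after compound addition differing from the mean of all screened samples at 99.7% confidence, in either direction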;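 note: slope of fluorescence ratio to pre-addition baseline per second over 15 to 24 s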); settings: thallium flux BTC fluorescence, at 10 µM, actives lie on both sides
Sequence of Alpha-2C adrenergic receptor (Homo sapiens) (P18825 whole entry, looked up): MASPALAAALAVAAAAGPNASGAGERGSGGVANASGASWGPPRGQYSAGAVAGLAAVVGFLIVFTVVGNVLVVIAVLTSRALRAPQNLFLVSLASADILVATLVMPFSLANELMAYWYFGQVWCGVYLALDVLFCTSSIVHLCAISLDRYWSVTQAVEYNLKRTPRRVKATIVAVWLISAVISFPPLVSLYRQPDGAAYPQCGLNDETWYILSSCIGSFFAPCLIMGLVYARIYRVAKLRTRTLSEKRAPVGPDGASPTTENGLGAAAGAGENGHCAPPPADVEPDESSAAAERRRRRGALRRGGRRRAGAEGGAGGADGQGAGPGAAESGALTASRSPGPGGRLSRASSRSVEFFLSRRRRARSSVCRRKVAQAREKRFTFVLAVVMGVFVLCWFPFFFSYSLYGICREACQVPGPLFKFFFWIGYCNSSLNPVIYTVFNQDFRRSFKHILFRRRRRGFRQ

[8] = inhibitors of larval lipid processing in zebrafish, primary screen, whole organism, PED6 fluorescence, gall bladder and intestine (AID 686;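 active = a full or partial loss of lipid-probe fluorescence in the fish gall bladder, intestine or both, judged by eye; inactive = no fluorescence loss, or compound toxic to the fish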;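 note: larvae 5 to 7 days old with five fish per well; signal comes from phospholipase A2 cleavage of quenched PED6 carried via bile; overnight exposure to compound and PED6 before scoring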); settings: Zebrafish larvae PED6 lipid processing, fluorescence scoring; screened at 20 µM (by protocol)
Outline: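 Test system – live zebrafish larvae aged 5-7 days, whole organism · Buffer or medium – E3 fish medium · Reagent – quenched phospholipase substrate PED6, 100 nM final, ingested by larvae · Doses – 20 µM single dose · Incubation – overnight compound and PED6 incubation · Technique – visual fluorescence microscopy scoring of gall bladder, gut · Read-out basis – visual per-well fluorescence inhibition score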

[9] = loss of swimming-algae plug formation – whole organism, Chlamydomonas reinhardtii, WT vs cilia-less mutant, absorbance, 96-well, primary screen (AID 463189;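 active = inhibition at or above 50% relative to wild type and mutant plate controls; inactive = inhibition below 50%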;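 note: 0% = wild type cc124 cells in DMSO and 100% = ciliumless bld1 mutant cells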); settings: Chlamydomonas reinhardtii gravitaxis, OD600 absorbance, 2 days; at 10 µM; stronger effect = higher value
[10] = measured here: cell density z-score
[11] = measured here: nuclear c-Myc green intensity z-score
[12] = measured here: nuclear pErk red intensity z-score, stronger effect = higher value

Row | SMILES | cell count [1] | inhibition [1] | inhibition [2] | nuclei count [2] | z-score [3, 10] | z-score [3, 11] | z-score [3, 12] | inhibition [4] | fluorescence slope [5] | NADPH fluorescence slope [6] | slope [7] | outcome [8] | inhibition [9]
1 | O=C(O)c1cnn2c(C(F)(F)F)cc(-c3ccco3)nc12 | 416 | 1.3% (inactive) | -45.3% (inactive) | 96.3% | 1.16 | -0.0109 | -0.464 | 9.39% (inactive) | -0.48 (inactive) | -7.9e-05 (inactive) | 0.005 (inactive) | inactive | 17.4% (inactive)
2 | O=c1c(-c2ccc3c(c2)OCCO3)c(C(F)(F)F)oc2cc(O)cc(O)c12 | 534 | -10.2% (inactive) | -138% (inactive) | 131% | 1.65 | -1.41 | -0.0254 | 1.9e-07% (inactive) | -0.533 (inactive) | -4e-05 (inactive) | 0.00864 (inactive) | inactive | 29.9% (inactive)
3 | O=C(NC1CCCCC1)N1CCSC1=Nc1ccccc1 | 490 | -27.8% (inactive) | -420% (inactive) | 202% | 0.92 | -1.53 | 0.173 | 24.4% (inactive) | -0.495 (inactive) | -9.6e-05 (inactive) | 0.00417 (inactive) | inactive | 11.3% (inactive)
4 | O=C1C=C(O)CC(c2cccs2)C1 (stereo unspecified) | 590 | 1.5% (inactive) | -11.9% (inactive) | 126% | -0.072 | -0.344 | -0.148 | -1.12% (inactive) | -0.536 (inactive) | -5.7e-05 (inactive) | 0.00523 (inactive) | inactive | -9.61% (inactive)
5 | CC(C)Cc1nc(NCCN2CCOCC2)c(C#N)c2c1COC(C)(C)C2 | 572 | 2.6% (inactive) | -114% (inactive) | 192% | -1.39 | 1.03 | 0.72 | -6.86% (inactive) | -0.302 (inactive) | 2.3e-05 (inactive) | 0.00502 (inactive) | inactive | 4.53% (inactive)
6 | COC(=O)C(NC(C)=O)(Nc1ccccc1)C(=O)OC | 566 | -19.3% (inactive) | -259% (inactive) | 191% | 1.28 | -1.78 | -0.855 | 18.2% (inactive) | -0.532 (inactive) | -6.4e-05 (inactive) | 0.00504 (inactive) | inactive | 2.12% (inactive)
7 | Nc1ccc2ncccc2c1N | 537 | -10% (inactive) | -47.1% (inactive) | 103% | 0.673 | 1.61 | 0.017 | -9.66% (inactive) | -0.517 (inactive) | -2.1e-05 (inactive) | 0.0034 (inactive) | inactive | -1.57% (inactive)
